The nature of test [1]: Inhibition of IRK at 10 uM by HTRF assay relative to control. A digest of the protocol:
(§1)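 HTRF kinase assay, one panel of kinases. Inhibitor stock 50 µM in 100% DMSO; tested at 10 µM. ATP and substrate at final levels near Km. Final buffer: 50 mM Hepes/NaOH pH 7.4, 40 µM Na3VO4, 0.005% Tween-20, 1 mM DTT, MnCl2 or MgCl2 at kinase-dependent levels. Started by adding ATP/substrate. Reaction run at room temperature, time varied by kinase. Detection mix in 50 mM Hepes pH 7.4, 0.1% BSA, 150 mM KF, incubated ≥1 h at room temperature. Activity expressed as % of uninhibited control; n=2.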
A general note: Time-resolved FRET reads energy transfer from a long-lived donor to a nearby acceptor.

Test [2] addresses Insulin-like growth factor 1 receptor (Homo sapiens) (UniProt P08069). The experiment in a line: Inhibition of IGF1R at 10 uM by HTRF assay relative to control. A digest of the protocol: as §1
Test [3] concerns the target T1, Mitogen-activated protein kinase 12 (Homo sapiens) (UniProt P53778).
T1 sequence (whole entry): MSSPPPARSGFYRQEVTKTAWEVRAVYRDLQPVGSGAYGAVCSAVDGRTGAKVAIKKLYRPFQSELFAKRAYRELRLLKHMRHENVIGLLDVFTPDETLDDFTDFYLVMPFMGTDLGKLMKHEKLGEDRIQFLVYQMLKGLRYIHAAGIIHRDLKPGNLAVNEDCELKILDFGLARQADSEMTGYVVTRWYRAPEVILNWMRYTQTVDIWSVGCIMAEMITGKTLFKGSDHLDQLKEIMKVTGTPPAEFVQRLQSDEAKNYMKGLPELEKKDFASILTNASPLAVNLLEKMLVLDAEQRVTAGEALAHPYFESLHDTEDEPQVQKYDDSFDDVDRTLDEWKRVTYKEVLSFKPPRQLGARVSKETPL
The test can be described thus: Inhibition of p38-gamma at 10 uM by HTRF assay relative to control. A digest of the protocol: as §1

Test [4] addresses Mitogen-activated protein kinase 8 (Homo sapiens) (UniProt P45983). The experiment in a line: Inhibition of JNK1 at 10 uM by HTRF assay relative to control. The method in brief: as §1
Test [5] deals with Mitogen-activated protein kinase 1 (Homo sapiens) (UniProt P28482). The experiment in a line: Inhibition of ERK2 at 10 uM by HTRF assay relative to control. The method in brief:
as §1

The target in test [6] is Cyclin-dependent kinase 1 (Homo sapiens) (UniProt P06493). The test can be described thus: Inhibition of CDK1 at 10 uM by HTRF assay relative to control. The method in brief: as §1
The target in test [7] is Cyclin-dependent kinase 2 (Homo sapiens) (UniProt P24941). The test can be described thus: Inhibition of CDK2 at 10 uM by HTRF assay relative to control. The method in brief:
as §1

In test [8] the target is Serine/threonine-protein kinase Chk2 (Homo sapiens) (UniProt O96017). The test can be described thus: Inhibition of CHK2 at 10 uM by HTRF assay relative to control. The method in brief:
as §1

Test [9] addresses T2, Serine/threonine-protein kinase Chk1 (Homo sapiens) (UniProt O14757).
T2 sequence (whole entry): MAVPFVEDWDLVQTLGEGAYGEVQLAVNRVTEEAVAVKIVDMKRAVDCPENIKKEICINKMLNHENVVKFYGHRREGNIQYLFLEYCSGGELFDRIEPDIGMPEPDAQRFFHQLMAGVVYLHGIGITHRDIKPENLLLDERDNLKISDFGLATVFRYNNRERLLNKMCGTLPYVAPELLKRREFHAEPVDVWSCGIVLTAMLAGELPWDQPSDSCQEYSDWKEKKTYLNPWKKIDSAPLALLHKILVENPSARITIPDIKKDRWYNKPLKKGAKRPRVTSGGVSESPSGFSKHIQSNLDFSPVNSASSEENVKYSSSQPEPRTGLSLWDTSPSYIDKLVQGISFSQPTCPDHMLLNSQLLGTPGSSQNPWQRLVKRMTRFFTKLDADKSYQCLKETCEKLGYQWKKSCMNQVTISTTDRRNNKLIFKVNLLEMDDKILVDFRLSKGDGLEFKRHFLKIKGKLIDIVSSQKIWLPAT
The experiment in a line: Inhibition of CHK1 at 10 uM by HTRF assay relative to control. A digest of the protocol: as §1

Test [10] has as its target Rho-associated protein kinase 2 (Homo sapiens) (UniProt O75116). The experiment in a line: Inhibition of ROCK2 at 10 uM by HTRF assay relative to control. The method in brief:
as §1

Test [11] is described as follows: Inhibition of PKA at 10 uM by HTRF assay relative to control. The method in brief: as §1
Test [12] addresses Ribosomal protein S6 kinase beta-1 (Homo sapiens) (UniProt P23443). The test can be described thus: Inhibition of p70S6K at 10 uM by HTRF assay relative to control. The method in brief: as §1
Test [13] has as its target RAC-alpha serine/threonine-protein kinase (Homo sapiens) (UniProt P31749). The experiment in a line: Inhibition of AKT1/PKBalpha at 10 uM by HTRF assay relative to control. A digest of the protocol: as §1
For test [14], the target named is Proto-oncogene tyrosine-protein kinase Src (Homo sapiens) (UniProt P12931). The test can be described thus: Inhibition of Src at 10 uM by HTRF assay relative to control. A digest of the protocol:
as §1

For test [15], the target named is Tyrosine-protein kinase Lck (Homo sapiens) (UniProt P06239). The experiment in a line: Inhibition of Lck at 10 uM by HTRF assay relative to control. A digest of the protocol:
as §1

In test [16] the target is Tyrosine-protein kinase Lyn (Homo sapiens) (UniProt P07948). The experiment in a line: Inhibition of Lyn at 10 uM by HTRF assay relative to control. The method in brief: as §1
In test [17] the target is Tyrosine-protein kinase Fes/Fps (Homo sapiens) (UniProt P07332). The experiment in a line: Inhibition of FES at 10 uM by HTRF assay relative to control. A digest of the protocol:
as §1

Test [18] addresses Protein-tyrosine kinase 6 (Homo sapiens) (UniProt Q13882). The experiment in a line: Inhibition of Brk at 10 uM by HTRF assay relative to control. A digest of the protocol: as §1
Test [19] concerns the target Tyrosine-protein kinase ABL1 (Homo sapiens) (UniProt P00519). The test can be described thus: Inhibition of Abl at 10 uM by HTRF assay relative to control. The method in brief:
as §1

Test [20] concerns the target High affinity nerve growth factor receptor (Homo sapiens) (UniProt P04629). The test can be described thus: Inhibition of TrkA at 10 uM by HTRF assay relative to control. A digest of the protocol: as §1

Mitogen-activated protein kinase 8 (Homo sapiens), sequence (P45983 whole entry): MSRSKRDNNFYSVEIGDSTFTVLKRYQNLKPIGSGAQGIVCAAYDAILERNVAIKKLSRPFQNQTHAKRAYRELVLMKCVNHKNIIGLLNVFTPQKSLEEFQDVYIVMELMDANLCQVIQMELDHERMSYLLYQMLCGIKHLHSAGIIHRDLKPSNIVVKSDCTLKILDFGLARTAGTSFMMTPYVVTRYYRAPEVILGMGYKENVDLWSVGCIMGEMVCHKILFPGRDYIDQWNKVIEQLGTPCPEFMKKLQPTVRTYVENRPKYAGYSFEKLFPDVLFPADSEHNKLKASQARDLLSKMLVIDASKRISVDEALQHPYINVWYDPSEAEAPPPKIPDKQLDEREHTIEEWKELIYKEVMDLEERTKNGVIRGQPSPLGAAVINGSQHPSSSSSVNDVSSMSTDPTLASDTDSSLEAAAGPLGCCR
Ribosomal protein S6 kinase beta-1 (Homo sapiens), sequence (P23443 whole entry, looked up): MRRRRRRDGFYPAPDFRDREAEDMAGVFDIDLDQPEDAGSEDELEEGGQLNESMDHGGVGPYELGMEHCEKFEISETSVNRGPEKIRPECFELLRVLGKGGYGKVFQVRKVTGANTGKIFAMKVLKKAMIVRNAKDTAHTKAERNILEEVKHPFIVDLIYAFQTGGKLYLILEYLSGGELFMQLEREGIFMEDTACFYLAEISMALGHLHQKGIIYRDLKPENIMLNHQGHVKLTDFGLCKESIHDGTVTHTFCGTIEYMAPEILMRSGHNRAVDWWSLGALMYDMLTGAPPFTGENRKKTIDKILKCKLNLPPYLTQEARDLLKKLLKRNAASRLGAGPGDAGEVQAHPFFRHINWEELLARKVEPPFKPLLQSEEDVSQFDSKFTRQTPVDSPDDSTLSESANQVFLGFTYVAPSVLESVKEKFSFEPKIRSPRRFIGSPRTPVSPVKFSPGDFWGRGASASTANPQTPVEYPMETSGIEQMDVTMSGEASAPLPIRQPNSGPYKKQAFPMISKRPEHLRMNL
Insulin-like growth factor 1 receptor (Homo sapiens), sequence (P08069 31-736 limits assumed): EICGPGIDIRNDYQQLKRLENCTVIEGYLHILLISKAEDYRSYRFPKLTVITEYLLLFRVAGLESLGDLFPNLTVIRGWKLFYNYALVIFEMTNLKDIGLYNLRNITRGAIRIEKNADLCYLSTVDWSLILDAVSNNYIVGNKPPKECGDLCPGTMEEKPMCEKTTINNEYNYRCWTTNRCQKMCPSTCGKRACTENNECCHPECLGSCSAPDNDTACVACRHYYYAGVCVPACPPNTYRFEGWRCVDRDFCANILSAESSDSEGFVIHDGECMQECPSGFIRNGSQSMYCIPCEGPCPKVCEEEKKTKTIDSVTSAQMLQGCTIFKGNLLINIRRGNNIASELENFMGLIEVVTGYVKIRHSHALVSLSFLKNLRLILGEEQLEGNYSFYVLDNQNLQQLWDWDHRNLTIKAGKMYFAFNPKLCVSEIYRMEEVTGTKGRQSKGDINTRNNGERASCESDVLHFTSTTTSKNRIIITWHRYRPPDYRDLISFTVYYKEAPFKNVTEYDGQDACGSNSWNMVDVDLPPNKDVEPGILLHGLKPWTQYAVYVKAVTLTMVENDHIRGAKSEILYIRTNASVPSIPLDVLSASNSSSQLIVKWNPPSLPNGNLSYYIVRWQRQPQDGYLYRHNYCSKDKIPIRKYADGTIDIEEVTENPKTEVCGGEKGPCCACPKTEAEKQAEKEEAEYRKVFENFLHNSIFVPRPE
Insulin-like growth factor 1 receptor (Homo sapiens), sequence (P08069 741-1367 limits assumed): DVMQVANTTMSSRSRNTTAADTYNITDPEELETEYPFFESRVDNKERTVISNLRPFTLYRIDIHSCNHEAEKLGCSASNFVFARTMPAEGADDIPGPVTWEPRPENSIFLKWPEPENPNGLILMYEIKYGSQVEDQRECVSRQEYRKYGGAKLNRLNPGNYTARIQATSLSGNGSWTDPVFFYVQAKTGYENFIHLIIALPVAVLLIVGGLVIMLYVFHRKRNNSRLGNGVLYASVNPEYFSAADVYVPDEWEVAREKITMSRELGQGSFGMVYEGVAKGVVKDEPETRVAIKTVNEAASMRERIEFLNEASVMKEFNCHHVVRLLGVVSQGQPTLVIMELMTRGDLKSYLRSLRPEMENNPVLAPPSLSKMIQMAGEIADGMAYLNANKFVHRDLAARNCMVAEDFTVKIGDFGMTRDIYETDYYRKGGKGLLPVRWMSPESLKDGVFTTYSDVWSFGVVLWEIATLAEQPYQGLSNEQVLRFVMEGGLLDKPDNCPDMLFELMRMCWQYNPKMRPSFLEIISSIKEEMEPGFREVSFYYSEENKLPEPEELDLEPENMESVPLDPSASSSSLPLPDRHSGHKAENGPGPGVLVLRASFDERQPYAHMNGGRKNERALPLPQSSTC
Tyrosine-protein kinase Fes/Fps (Homo sapiens), sequence (P07332 whole entry): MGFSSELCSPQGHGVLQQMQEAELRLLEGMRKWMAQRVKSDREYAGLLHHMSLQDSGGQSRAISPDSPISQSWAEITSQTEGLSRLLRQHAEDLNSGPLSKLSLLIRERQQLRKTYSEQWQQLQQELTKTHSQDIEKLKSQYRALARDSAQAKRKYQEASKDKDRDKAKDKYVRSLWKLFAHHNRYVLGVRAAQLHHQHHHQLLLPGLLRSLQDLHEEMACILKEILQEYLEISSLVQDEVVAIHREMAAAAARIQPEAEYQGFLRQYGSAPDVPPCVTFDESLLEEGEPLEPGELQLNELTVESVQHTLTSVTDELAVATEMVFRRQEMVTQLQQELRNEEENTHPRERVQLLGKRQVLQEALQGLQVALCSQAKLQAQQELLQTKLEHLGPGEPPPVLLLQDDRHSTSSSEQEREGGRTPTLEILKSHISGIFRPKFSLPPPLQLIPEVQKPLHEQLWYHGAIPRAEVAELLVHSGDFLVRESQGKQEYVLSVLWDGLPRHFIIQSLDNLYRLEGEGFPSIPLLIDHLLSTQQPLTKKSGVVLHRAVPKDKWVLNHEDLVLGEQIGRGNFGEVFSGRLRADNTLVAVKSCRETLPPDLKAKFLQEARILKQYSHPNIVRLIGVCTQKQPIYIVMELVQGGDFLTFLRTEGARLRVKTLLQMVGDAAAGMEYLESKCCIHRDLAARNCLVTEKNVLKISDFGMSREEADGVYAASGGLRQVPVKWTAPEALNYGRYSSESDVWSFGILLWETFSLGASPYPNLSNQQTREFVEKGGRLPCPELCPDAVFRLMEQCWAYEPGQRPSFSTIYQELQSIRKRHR
Protein-tyrosine kinase 6 (Homo sapiens), sequence (Q13882 whole entry, looked up): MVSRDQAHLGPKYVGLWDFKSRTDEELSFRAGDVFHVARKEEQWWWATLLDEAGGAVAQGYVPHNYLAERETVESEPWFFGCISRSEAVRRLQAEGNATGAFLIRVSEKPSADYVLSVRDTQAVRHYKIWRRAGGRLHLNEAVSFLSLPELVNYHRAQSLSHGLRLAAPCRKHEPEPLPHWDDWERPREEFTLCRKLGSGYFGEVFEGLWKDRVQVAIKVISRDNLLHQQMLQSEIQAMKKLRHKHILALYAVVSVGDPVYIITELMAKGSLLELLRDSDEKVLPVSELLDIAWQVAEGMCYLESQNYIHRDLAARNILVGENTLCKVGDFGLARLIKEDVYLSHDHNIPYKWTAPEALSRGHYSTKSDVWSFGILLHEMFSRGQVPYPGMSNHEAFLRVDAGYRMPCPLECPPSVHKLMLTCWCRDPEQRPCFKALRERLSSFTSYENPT
Mitogen-activated protein kinase 1 (Homo sapiens), sequence (P28482 whole entry): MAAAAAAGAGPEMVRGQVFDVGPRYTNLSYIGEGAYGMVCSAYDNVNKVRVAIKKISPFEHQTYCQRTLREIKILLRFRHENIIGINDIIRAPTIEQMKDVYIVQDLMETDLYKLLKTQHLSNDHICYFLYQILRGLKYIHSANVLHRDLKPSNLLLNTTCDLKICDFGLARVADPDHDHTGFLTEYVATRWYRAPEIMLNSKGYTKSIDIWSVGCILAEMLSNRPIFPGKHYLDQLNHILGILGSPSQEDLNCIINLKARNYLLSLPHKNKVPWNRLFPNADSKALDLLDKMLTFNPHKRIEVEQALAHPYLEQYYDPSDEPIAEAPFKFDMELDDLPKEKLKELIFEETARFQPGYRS
Proto-oncogene tyrosine-protein kinase Src (Homo sapiens), sequence (P12931 2-536 limits assumed): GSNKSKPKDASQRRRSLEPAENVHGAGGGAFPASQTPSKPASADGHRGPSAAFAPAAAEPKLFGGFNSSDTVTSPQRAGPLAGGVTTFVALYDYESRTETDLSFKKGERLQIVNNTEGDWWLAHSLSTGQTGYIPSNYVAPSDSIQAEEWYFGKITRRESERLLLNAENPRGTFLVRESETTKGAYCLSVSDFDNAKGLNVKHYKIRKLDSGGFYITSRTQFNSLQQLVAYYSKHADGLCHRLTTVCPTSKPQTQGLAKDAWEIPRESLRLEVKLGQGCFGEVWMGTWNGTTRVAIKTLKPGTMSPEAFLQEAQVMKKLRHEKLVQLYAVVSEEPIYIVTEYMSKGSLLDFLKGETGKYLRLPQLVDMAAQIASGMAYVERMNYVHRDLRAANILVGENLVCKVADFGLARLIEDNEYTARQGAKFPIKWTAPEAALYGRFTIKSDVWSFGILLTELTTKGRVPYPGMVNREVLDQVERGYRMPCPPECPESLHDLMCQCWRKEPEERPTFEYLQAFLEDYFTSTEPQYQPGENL
Tyrosine-protein kinase Lck (Homo sapiens), sequence (P06239 2-509 limits assumed): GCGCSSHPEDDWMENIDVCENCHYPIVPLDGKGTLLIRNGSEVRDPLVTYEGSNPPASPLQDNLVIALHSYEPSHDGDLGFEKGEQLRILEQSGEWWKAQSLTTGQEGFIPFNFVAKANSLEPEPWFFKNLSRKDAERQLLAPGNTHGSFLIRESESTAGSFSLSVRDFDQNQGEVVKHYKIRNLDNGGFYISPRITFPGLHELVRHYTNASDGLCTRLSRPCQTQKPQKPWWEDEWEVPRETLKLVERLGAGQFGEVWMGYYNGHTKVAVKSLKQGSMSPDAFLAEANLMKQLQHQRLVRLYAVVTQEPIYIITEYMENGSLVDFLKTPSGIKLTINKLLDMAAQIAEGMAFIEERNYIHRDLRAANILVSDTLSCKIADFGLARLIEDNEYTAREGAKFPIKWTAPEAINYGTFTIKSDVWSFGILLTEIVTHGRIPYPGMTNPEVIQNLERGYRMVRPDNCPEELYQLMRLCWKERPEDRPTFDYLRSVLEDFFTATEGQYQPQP

What is called inhibition is the relative decrease from the control value, in per cent. Read a low inhibition as little suppression. On to `Cc1cccc(N(C)c2cc(N3CCN(C(=O)Cc4c[nH]c5ccccc45)CC3)ncn2)c1`, for which the inhibition turned out to be 0% in [1]; 0% in [2]; 3% in test [3]; 9% in [4]; 5% in test [5]; 0% in test [6]. Further, the inhibition in [7] turned out to be 10%; in [8] it was 0%; in [9] it was 4%; in [10], 0%; in [11], 0%; in [12] it was 7%. For the same molecule, the inhibition was 0% in test [13]; 0% in test [14]; 0% in [15]; 6% in [16]; 24% in test [17]; 16% in [18]. Moreover, the inhibition in test [19] is 6%; in test [20], 2%.
Take `CC(=O)CCCCC(=O)N1CCN(c2nccc(Oc3cccc(C)c3)n2)CC1`: the inhibition in test [1] came out at 0%; in test [2], 0%; in test [3] it was 0%; in test [4] it was 8%; in test [5], 0%; in [6], 0%. Besides, the inhibition in [7] came to 10%; in test [8], 0%; in test [9], 4%; in [10] it was 0%; in [11], 0%; in test [12] it was 3%. The inhibition stood at 0% in test [13]; 5% in [14]; 0% in [15]; 3% in test [16]; 16% in test [17]; 3% in test [18]. The inhibition in [19] is 1%; in [20], 0%.
Take `CN(C)CC(C)(C)CNC(=O)[C@@H]1CCCN1c1nccc(Nc2ccccc2)n1`: the inhibition in test [1] was found to be 0%; in test [2], 0%; in [3] it was 2%; in [4], 0%; in test [5], 0%; in test [6], 0%. The inhibition in test [7] turned out to be 9%; in [8], 0%; in [9] it was 6%; in [10], 0%; in test [11], 0%; in test [12], 13%. Besides, the inhibition was found to be 0% in test [13]; 0% in test [14]; 0% in test [15]; 13% in [16]; 20% in test [17]; 4% in test [18]. Moreover, the values for the inhibition in test [19] and in [20] were 0% and 6%, respectively.
As for `Cc1cccc(CN2CCN(c3cc(N(C)c4cccc(C)c4)ncn3)CC2)c1`, the inhibition in [1] came to 0%; in test [2] it was 0%; in test [3], 2%; in test [4] it was 9%; in [5], 8%; in test [6], 0%. The inhibition in test [7] is 0%; in test [8] it was 2%; in [9] it was 0%; in test [10] it was 1%; in test [11], 0%; in test [12] it was 10%. Also, the inhibition is 5% in test [13]; 8% in [14]; 0% in test [15]; 3% in [16]; 4% in test [17]; 7% in test [18]. Moreover, the inhibition in [19] was found to be 2%; in [20], 4%.
Regarding `CN(C)c1ccc(C(=O)N2CCN(c3ncnc4c3CN(Cc3ccccc3)CC4)CC2)c2ccccc12`, the inhibition in test [1] was 0%; in test [2], 0%; in test [3] it was 0%; in test [4] it was 6%; in test [5], 8%; in [6], 0%. For the same molecule, the inhibition amounted to 5% in test [7]; 6% in test [8]; 4% in test [9]; 0% in test [10]; 0% in [11]; 3% in [12]. Besides, the inhibition in test [13] worked out at 4%; in test [14], 0%; in test [15], 0%; in test [16], 0%; in [17], 2%; in test [18] it was 0%. Besides, the inhibition turned out to be 8% in [19] and 7% in test [20].
In the case of `COc1cccc(Nc2cc(Nc3cccc(C(=O)NCCCn4ccnc4)c3)nc(N)n2)c1`, the inhibition in test [1] was 0%; in test [2], 8%; in test [3], 17%; in test [4], 71%; in test [5] it was 1%; in test [6] it was 2%. Also, the inhibition in [7] was found to be 2%; in test [8], 3%; in [9] it was 5%; in test [10] it was 12%; in test [11] it was 13%; in test [12], 14%. Moreover, the inhibition was determined as 1% in test [13]; 10% in test [14]; 0% in test [15]; 2% in [16]; 18% in test [17]; 16% in test [18]. Besides, the inhibition in [19] was 25%; in [20], 7%.
Regarding `COC[C@@H]1CCCN1C(=O)C1CCCN1c1cc(Nc2cccc(Br)c2)ncn1` (stereo not given in full), the inhibition in test [1], in [2], in test [3], in [4], in test [5] and in test [6] was 0% throughout. Also, the inhibition was found to be 4% in test [7]; 3% in [8]; 2% in [9]; 0% in [10]; 8% in [11]; 3% in test [12]. Besides, the inhibition in [13] was determined as 0%; in [14], 3%; in [15], 0%; in [16] it was 0%; in [17], 5%; in test [18], 3%. The inhibition stood at 7% in test [19] and 8% in test [20].
